Source: the EternaBench riboswitch data

System: MS2 coat protein
Experiment: apparent Kd, MS2 coat protein; higher = weaker binding; RNA-MaP array; FMN 200 µM where present
How it was run: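 Two titrations, one without ligand and one with constant ligand, were run with SNAP-549-labelled MS2 coat protein from 0.7 or 1.5 nM, doubling to 3 µM. The targets were designs transcribed by stalled E. coli RNA polymerase on Illumina sequencing-chip clusters, in 100 mM Tris-HCl pH 7.5, 80 mM KCl, 4 mM MgCl2, BSA, DTT, yeast tRNA and Tween-20. The apparent Kd is the median of filtered per-cluster binding-curve fits, with green signal normalised to red-channel RNA signal and control-cluster median Fmax.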

[1] = designed as: ON switch for flavin mononucleotide, no ligand
[2] = ligand present: flavin mononucleotide, designed as: ON switch for flavin mononucleotide
[3] = designed as: OFF switch for flavin mononucleotide, no ligand
[4] = ligand present: flavin mononucleotide, designed as: OFF switch for flavin mononucleotide

Row | Sequence | apparent Kd [1] | apparent Kd [2] | apparent Kd [3] | apparent Kd [4]
1 | ACAUAAAUUCGAGGAUAUCGGUGAUAUAAUUUACGAGAAGGCGAUAAUAGUUAUAAACUUAUAGACAUGAGGAUCACCCAUGUA | 30.2 nM | 28.3 nM |  | 
2 | UGAUUCGAGGCUAAGCCUCCAUCACAGGAUAUGCACGAGACAUGAGGAUCACCCAUGUGGCGAAGGCAGAAGGGUGAUACGUCU | 197 nM | 24.6 nM |  | 
3 | CAGGUCUGAGGAUAUCCAUCCUCCUACAUGAGGAUCACCCAUGUUUCCCUCUGGGUUUUCGGAGAAGGCAGUUUUU |  |  | 749 nM | 525 nM
4 | UUUGGGUGGCUGGAGGAUAUUCUUGUGGUUACAUGAGGAUCACCCAUGUGUCGCGCGGUACGCGAGGAGAAGGCUGGCGGCCGUU | 327 nM | 56.2 nM |  | 
5 | ACAUGAUUCAAGAAGGAUGUAUUUGAUUUGAUCAUAGGAUAUUGUUAUUUUGUUUACUCUAAUAACAUGAGGAUCACCCAUGUA | 14.4 nM | 10.4 nM |  | 
6 | GUGCACACUCGAGGAUAUCGGAGAGGACUCCUUCGAGAAGGCGAUUCGUGCCGUGUUAUUCUGGACAUGAGGAUCACCCAUGUG | 126 nM | 38.2 nM |  | 
7 | AUUAUACAUGAGGAUCACCCAUGUUUUGGUGGAUCAGGAUAUAAAUUGAAUGAGUUUUAGUUAGAAGGGAUAUUUA | 50.6 nM | 36.3 nM |  | 
8 | UGCGAGCAGAUCGUCCGCUCACAUGAGGAUCACCCAUGUAGGAGAAGGCGCCAUGAAGGCAGCGGCGAGGAUAUCCUCGUGGGC |  |  | 78 nM | 77.6 nM
9 | AAAUUAAGAAGAGGAUAUUGACAUGAGGAUCACCCAUGUAUUUGGGAAUGUUUACUGAAUUCUUACAAGAAGGUUUACGAACUU |  |  | 157 nM | 99.7 nM
10 | AAUGGGCAGCAGAAGGCAUGUCUACGGACAUGAGGAUCACCCAUGUAGUAAAGCCGAAAGGCGCAUGAGGAUAUGCUGCCCUAA |  | 8.23 nM |  | 
11 | AAAACAUGAGGAUCACCCAUGUAAAGAACGGUUAAUAGAUGUGAGGAUAUACUAGAAUUUAGGUAGUAGAAGGCACUGGGUACA | 21.7 nM | 23.4 nM |  | 
12 | GUGGUCAGACAUGAGGAUCACCCAUGUGGAAUAAAUAAGGACAAGGAUAUGGAAUAUAGGAUAUACCAGAAGGUGUGGUUGGUG | 70 nM | 86 nM |  | 
13 | AAGACAUGAGGAUCACCCAUGUAAAGACCGGUCGAUCAAUGUGAGGAUAUACCAUAAUUGAUAGGGUAGAAGGCACUGGGUUGA | 168 nM | 128 nM |  | 
14 | GGACGUUACAUCUACAUGAGGAUCACCCAUGUCUCUUGAGAUGAGGAUAUGUAUACGAAUCGUUUAUAGAAGGCAUGUACGUCC | 39.8 nM | 46.4 nM |  | 
15 | GCUAGGAGUGUGAGGAUAUGCUGAACCUUGGUUCAGCAGAAGGCACAUGAGGAUCACCCAUGUGAAGACCUAGC |  |  | 25.7 nM | 149 nM
16 | AUAUCCAAUCAAGGAUAUGUAUUAAAGAUUUGAAAACAUGAGGAUCACCCAUGUAUAUGGUGGGAACAGAAGGUGAAUAAGUAA |  |  | 140 nM | 164 nM
17 | UUUUUACAUGAGGAUCACCCAUGUCAGGAUAUGCUUAUAUUUUAUUAUUUUAUUUUUUGCAGAAGGGACUAUUA |  |  | 91.8 nM | 68 nM
18 | CUUUAGUGAGGAUAUCAGUAGUAGAACAAUAGUACUACUACUGAGAAGGCACAUGAGGAUCACCCAUGUUCCUC |  |  | 31 nM | 157 nM
19 | GUCUUCCUAGGAUAUACAUGAGGAUCACCCAUGUACAGUUUCGUCAAAGGAUAAUCGCGUAGAAGGAGGUGGAU |  |  | 16.5 nM | 23.6 nM
20 | ACAUGAGGAUCACCCAUGUGAAAAGAAUGGCUGACACAGAGAUAGGAUAUAUGUGCAUAUCAAACAUAGAAGGGUCAUGACUGG |  |  | 30.3 nM | 30.2 nM
21 | ACAAAUCGAGGAUAUACAUGAGGAUCACCCAUGUGGAGCCCACUGCGCGGUUCUCAGCGUAGAAGGCGAAAACA |  |  | 30.4 nM | 99.9 nM
22 | AGUCCUGAUGUUAGGAUAUGCAACUAGCCAUUGUAGCAGAAGGAACAUGAGGAUCACCCAUGUACAAAGACCCA |  |  | 30.1 nM | 55.4 nM
23 | CCUAUAAGAAAAUAGACGAAGUGGCCAGAAGGUGAAUGCCACAUGAGGAUCACCCAUGUUUCGAUCAAGGAUAUGGUUUCUCAC | 497 nM | 129 nM |  | 
24 | GUGGCUAGUGCAGGAUAUUAGUGCGUGUAGUAUUGAGAAGGGCACAUGAGGAUCACCCAUGUGAUCAAUCACUGUUAAGGUCGC |  |  | 79.7 nM | 76.5 nM
25 | AGAUAACAUGUAGGAUAUCGAGGCCUGAGGCCUCGAGAAGGACAUGAGGAUCACCCAUGUUUGCCGAGCAUGGAAUCACGCACU |  |  | 18.4 nM | 54.6 nM
26 | CACAAGAAAGUCGAAGGUUGAAGUAGAAGGACUACAACAUGACAUGAGGAUCACCCAUGUGCUAAGUAGGAUAUGCUUUAAUCG |  |  | 5.63 nM | 5.47 nM
27 | CAAGAUGUCUGGUAAUUGCGUACACAGGAUAUGGAUUGUUACAUGAGGAUCACCCAUGUUUCCUUUCAGAAGGGUGUAUCAUGU | 208 nM | 20.5 nM |  | 
28 | AAGAAGUCAGGAUAUCCUGCUCGUCACUUGCGUGAUGAGUAGGAGAAGGGACAUGAGGAUCACCCAUGUAAAGU |  |  | 51.1 nM | 56.2 nM

Row | Sequence | apparent Kd [1] | apparent Kd [2] | apparent Kd [3] | apparent Kd [4]
29 | GCUCCUCGAGUUAGGAUAUGUCGGCUAUCUAAAUGAUAGAAGGGACAUGAGGAUCACCCAUGUCACGGGAUUGA |  |  | 56.7 nM | 58.7 nM
30 | UGUCGGAAGUAGAAGGGUAUGACAUGAGGAUCACCCAUGUGAUUUGGGUAUACAGGAUAUGCUUAUAUAUAUGAUUAAAUUAUU |  |  | 451 nM | 248 nM
31 | AUUGUGUUAGGAUAUGCUUAUGGUGGGUAGUCCAGUAUGAAGUAGAAGGGACAUGAGGAUCACCCAUGUGCUCA |  |  | 60.1 nM | 56.2 nM
32 | AAUACUACAGGAUAUACAUGGGUGAUCCUCAUGUCCCUUCUACAUGAGGAUCACCCAUGUAGAAGGGUAGUACA |  |  | 13.4 nM | 8.3 nM
33 | AAAAAGCGAGGAUAUACAUGAGGAUCACCCAUGUGAAAAAAAAAAAAAAAAAAAAAAAGUAGAAGGCGCAAAAA |  |  | 85.8 nM | 65.3 nM
34 | AGUAUGAGAGGAUAUACGAAUAAACAUGGAAACAUGAUGGGACAUGAGGAUCACCCAUGUAGAAGGCUCGUACA |  |  | 118 nM | 358 nM
35 | AAACUGCAUGUGAGGAUAUGCACCGGCUAAACCGGGCAGAAGGCACAUGAGGAUCACCCAUGUCAUCCUAUUGC |  |  | 9.41 nM | 18.4 nM
36 | GCUGUCGCGUGAGGAUAUGGUCUGCAGUGCUGACCAGAAGGCAUGUCGAUAGACAUGAGGAUCACCCAUGUGGUUAGGGCGGCU | 804 nM | 351 nM |  | 
37 | GUAGCAUACCGAGGAUAUUCAUACCGGAAACGGACAUGAGGAUCACCCAUGUGGCGAAAGCCUUUGGAGAAGGCGGAAUGCUAC | 13.2 nM | 11.7 nM |  | 
38 | ACGUGUCGUGUAGGAUAUGACACAGGAAACUGGUCAGAAGGACAUGAGGAUCACCCAUGUAAAGUGUUUAAGAAUGACGUAUGC |  |  | 43.9 nM | 106 nM
39 | GGUUCACGAGGAUAUCGAUUUUAGUACAUGAGGAUCACCCAUGUUGUCCAGGUUUCGAUUCGAGAAGGCGUGAACC |  |  | 22.8 nM | 22.5 nM
40 | GCCGUUAAAGGAUAUACAUGAGGAUCACCCAUGUCGGUAUAAAAUUUACCGCCUCCCUGUAGAAGGUUAAGGCA |  |  | 15.6 nM | 19.8 nM
41 | UUUGUGUGAGGAUAUUAAUUGCAAGCGAAUAGGCUUGUGAUUGAGAAGGCACAUGAGGAUCACCCAUGUUCCUU |  |  | 18.1 nM | 151 nM
42 | AAACAUGUCCGAGGAUAUCUGAGAUCAUUUUCAAGAGAAGGCGGACAUGAGGAUCACCCAUGUCUCUCCUCAUCAACUCCAAAU |  |  | 18.8 nM | 136 nM
43 | ACAUGAGGAUCACCCAUGUUUUUCGGGUACUCUUUUUACAGCAAGGAUAUGCAUGUUUUUUUUACGCAGAAGGUGCUUUACGUC |  |  | 102 nM | 165 nM
44 | UUUUUUGUUGUGAGGAUAUCGUUGUUGUUGUGGAUCGAGAAGGCACAUGAGGAUCACCCAUGUUUGUUGUGGUU |  |  | 89.1 nM | 220 nM
45 | UGGUACAUGAGGAUCACCCAUGUAAGAGCCCUCAUGCGAUGUAGAAGGUUAAUGCGUGUAGUGCUAAAGGAUAUACAUGAGUUU |  |  | 82.3 nM | 71.2 nM
46 | UUAUUAUAUGUAGGAUAUGCAUAUUAUUAUUAUGCAGAAGGACAUGAGGAUCACCCAUGUAUAUUAUUAUUAUAUAUUGUAUAU |  |  | 27.8 nM | 43.2 nM
47 | GGAUGUCAAAGACAUCCAUAACGAACAUGAGGAUCACCCAUGUAGGAUAUGCUACUCAAAGAGUAGCAGAAGGACAUGUGCCUU |  |  | 33.6 nM | 269 nM
48 | AGUUAAUGCACAUGAGGAUCACCCAUGUCACUUUAUAGAAGACAGGAUAUGCAUGCCAUCAAUGUGCAGAAGGGUCAUCACCGA | 81 nM | 195 nM |  | 
49 | GCACGGCAUGUAGGAUAUCGAGCUCCGGGAGCUCGAGAAGGACAUGAGGAUCACCCAUGUGCUCACAGUGAGUGAGCGCUGUGC |  |  | 23.9 nM | 93.5 nM
50 | AAGUUAGGGAGAGGAUAUUGACAUGAGGAUCACCCAUGUAUUUGGGAGUGUUUACUGAAUUCUUACGAGAAGGCUUACGAAAUU |  |  | 344 nM | 259 nM
51 | AAAACCUCAUGAGGAUAUCCAACAUGAGGAUCACCCAUGUUAGUCUCAGUACUAGAUACUUGAGAGGAGAAGGCAUGCCAGGGC | 97 nM | 31.6 nM |  | 
52 | ACUGAAGUCACAGGAUAUCAUAUGUCGGCACAUUGAGAAGGGUGACUGGGCUACAUGAGGAUCACCCAUGUGCCGUCGUAACAA | 104 nM | 80.4 nM |  | 
53 | UCAUGGUAGCAGGAUAUGCUUGUAAUUUUUUAUGCAGAAGGGCUUACAUGAGGAUCACCCAUGUGUUAGGUCUA |  |  | 43.4 nM | 66.2 nM
54 | GCGAGUAAAGCAGGAUAUCUAUUGUCUCUGUAACAUGAGGAUCACCCAUGUAGAGAAGGGCUUAGUCAUACACUUCGAACUCGC |  |  | 5.57 nM | 5.38 nM
55 | UUAAGUUCAGGAUAUGAUGUUUUAAACAUGAGGAUCACCCAUGUAGAUCCUGAAUUAACAUCAGAAGGGAAUAUUU |  |  | 37.5 nM | 217 nM
